Series [1] in a line: Half-life in human liver S9 fraction at 1 uM pretreated for 5 mins followed by NADPH/UDPGA/ PAPS addition by Q-TOF LC-MS/MS analysis. Type of series: ADME, subcellular. The gist of the method:
(§1)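 Human liver S9 fraction (1 mg/mL) in 50 mM Tris buffer, pH 7.5, fortified with NADPH (1 mM), UDPGA and PAPS to support oxidative, glucuronidation and sulfation pathways. Parent loss and metabolites were analysed by Q-TOF LC-MS/MS.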

Series [2] in a line: Drug metabolism in human liver S9 fraction assessed as UGT-mediated compound glucuronidation by measuring M2 formation at 1 uM pretreated for 5 mins followed by NADPH/UDPGA/ PAPS addition by Q-TOF LC-MS/MS analysis. It is filed as ADME, subcellular. To be noted: s9, 1 µM. The gist of the method:
as §1

The nature of series [3]: Drug metabolism in human liver microsomes assessed as compound oxidation at 1 uM measured after 5 mins in absence of NADPH by Q-TOF LC-MS/MS analysis. It is filed as ADME, microsome.
The nature of series [4]: Drug metabolism in human liver S9 fraction assessed as SULT-mediated compound sulfation by measuring M1 formation at 1 uM pretreated for 5 mins followed by NADPH/UDPGA/ PAPS addition by Q-TOF LC-MS/MS analysis. It is filed as ADME, subcellular. The conditions noted are these: s9, 1 µM. The gist of the method: as §1
The subject of a further series is B16. In words: Inhibition of alpha-MSH stimulated melanogenesis in mouse B16 cells. It is filed as functional, cell-based.
Series [5] can be described thus: Drug metabolism in human liver S9 fraction assessed as SULT-mediated compound sulfation by measuring M3 formation at 1 uM pretreated for 5 mins followed by NADPH/UDPGA/ PAPS addition by Q-TOF LC-MS/MS analysis. It is filed as ADME, subcellular. To be noted: s9, 1 µM. The gist of the method:
as §1

The nature of series [6]: Drug metabolism in human liver S9 fraction assessed as compound oxidation by measuring 4-[2-(4-Trifluoromethyl-benzylamino)-thiazol-4-yl]-benzene-1,2-diol formation at 1 uM pretreated for 5 mins followed by NADPH/UDPGA/ PAPS addition by Q-TOF LC-MS/MS analysis. Type of series: ADME, subcellular. The conditions noted are these: s9, 1 µM. The gist of the method: as §1
Series [7] is described as follows: Drug metabolism in human liver S9 fraction assessed as compound oxidation by measuring (4-Benzo[1,3]dioxol-5-yl-1-oxo-thiazol-2-yl)-(4-trifluoromethyl-benzyl)-amine formation at 1 uM pretreated for 5 mins followed by NADPH/UDPGA/ PAPS addition by Q-TOF LC-MS/MS analysis. Type of series: ADME, subcellular. To be noted: s9, 1 µM. In a few lines:
as §1

A short description of series [8]: Drug metabolism in human liver S9 fraction assessed as UGT-mediated compound glucuronidation by measuring M4 formation at 1 uM pretreated for 5 mins followed by NADPH/UDPGA/ PAPS addition by Q-TOF LC-MS/MS analysis. To be noted: s9, 1 µM. It is filed as ADME, subcellular. The gist of the method:
as §1

Series [9] is described as follows: Drug metabolism in human liver S9 fraction treated with 4-(Benzo[d][1,3]dioxol-5-yl)-N-(4-(trifluoromethyl)benzyl)thiazol-2-amine assessed as metabolite formation at 1 uM pretreated for 5 mins followed by NADPH/UDPGA/ PAPS addition by Q-TOF LC-MS/MS analysis. Type of series: ADME, subcellular. To be noted: s9, 1 µM. In a few lines: as §1

This note sets out measurements from ChEMBL document CHEMBL4177588, “Synthesis, biological evaluation, and metabolic stability of chlorogenic acid derivatives possessing thiazole as potent inhibitors of α-MSH-stimulated melanogenesis” (Bioorg Med Chem Lett, 2017).

pIC50: −log10 of the molar value.

Take `O=C(/C=C/c1ccc(O)c(O)c1)NCc1ccc(C(F)(F)F)cc1`: the half-life at 1 µM in [1] stood at 5 min. The Drug metabolism result in [2], in series [3] and in series [4] was “Metabolite_Detected” throughout.

`Oc1ccc(-c2csc(NCc3cccc(Cl)c3)n2)cc1O` had a pIC50 in the series on B16 of less than 4.30.

Consider `FC(F)(F)c1ccc(CNc2nc(-c3ccc4c(c3)OCO4)cs2)cc1`, for which the Drug metabolism result in [5], in series [6], in series [7] and in [8] was “Metabolite_Detected” in each case. The half-life at 1 µM in series [1] came out at 69.3 min. In addition, in the series on B16, the pIC50 was 6.05.

`Oc1ccc(-c2csc(NCc3ccc(C(F)(F)F)cc3)n2)cc1O`: in series [9], the Drug metabolism result is given as “Metabolite_Detected”. For the same molecule, in the series on B16, the pIC50 was 4.49.

In the series on B16, `c1ccc(CNc2nc(-c3ccc4c(c3)OCO4)cs2)cc1` showed a pIC50 of 4.95.

Turning to `Oc1ccc(-c2csc(NCc3ccccc3Cl)n2)cc1O`, in the series on B16, the pIC50 was 5.70.

Turning to `Clc1cccc(CNc2nc(-c3ccc4c(c3)OCO4)cs2)c1`, the pIC50 in the series with B16 was 4.88. Compared with the last molecule, the pIC50 is 0.82 log units lower.

For the molecule `Oc1ccc(-c2csc(NCc3cccc(C(F)(F)F)c3)n2)cc1O`, in the series on B16, the pIC50 is 5.74. Against the preceding molecule, the pIC50 is 0.86 log units higher.

On to `FC(F)(F)c1cccc(CNc2nc(-c3ccc4c(c3)OCO4)cs2)c1`, for which, in the series with B16, the pIC50 was 4.82.

Consider `Clc1ccc(CNc2nc(-c3ccc4c(c3)OCO4)cs2)cc1`, for which the pIC50 in the series with B16 was 4.42.

Regarding `Oc1ccc(-c2csc(NCc3ccc(Cl)cc3)n2)cc1O`, in the series on B16, the pIC50 was 4.94. Against the preceding molecule, the pIC50 is 0.52 log units higher.

As for `[O-][s+]1cc(-c2ccc3c(c2)OCO3)nc1NCc1ccc(C(F)(F)F)cc1` (stereo not given), the Drug metabolism entry in series [9] is listed as “Metabolite_Detected”.

On to `Clc1ccccc1CNc1nc(-c2ccc3c(c2)OCO3)cs1`, for which the pIC50 in the series on B16 was 4.91.

Regarding `Oc1ccc(-c2csc(NCc3ccccc3C(F)(F)F)n2)cc1O`, in the series with B16, the pIC50 was 5.59.

In the series on B16, `FC(F)(F)c1ccccc1CNc1nc(-c2ccc3c(c2)OCO3)cs1` showed a pIC50 of 5.02.

`Oc1ccc(-c2csc(NCc3ccccc3)n2)cc1O`: the pIC50 in the series on B16 is 5.68.

The term half-life denotes the time needed for the level to fall by half in the phase considered. Broadly, the pIC50 is −log10 of the IC50, conventionally taken in molar units. A low value points to a large IC50.
